Data on 35 compounds can be found in ChEMBL document CHEMBL1129975, “Depsides and depsidones as inhibitors of HIV-1 integrase: discovery of novel inhibitors through 3D database searching” (J Med Chem, 1997).

Some results are limits rather than exact numbers.

One may read the IC50 as the midpoint of a concentration-inhibition curve.

Experiment [1] addresses T1, Human immunodeficiency virus type 1 integrase (Human immunodeficiency virus 1, UniProt Q7ZJM1). The experiment in a line: Inhibitory concentration of compound against strand transfer of HIV-1 integrase in experiment 2.
Experiment [2] addresses T1, Human immunodeficiency virus type 1 integrase. In words: Inhibitory concentration of compound against strand transfer of HIV-1 integrase in experiment 1.
Experiment [3] shares this target. In words: Inhibitory concentration of compound against 3'-processing of HIV-1 integrase in experiment 2.
For experiment [4] the target is unchanged. In words: Inhibitory concentration of compound against 3'-processing of HIV-1 integrase in experiment 1.
For experiment [5] the target is unchanged. The experiment in a line: Inhibitory concentration of compound against disintegration (reversal of strand transfer)of HIV-1 integrase. The method, boiled down:
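Disintegration run under the integrase assay conditions (200 nM enzyme preincubated 30 min at 30 °C in MnCl2/MOPS buffer, then 1 h with substrate). Substrate was a Y-shaped branched oligonucleotide mimicking a strand transfer product, 32P-labelled at the 5′ end of its 15-mer. The core-truncated mutant IN50-212 was used as enzyme. The 30-mer product was resolved on a denaturing 20% gel. IC50 was taken from a percent-inhibition plot.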

Experiment [6] has as its target T2, Human immunodeficiency virus type 2 integrase (Human immunodeficiency virus 2, UniProt P89582).
T2 sequence (P89582 whole entry): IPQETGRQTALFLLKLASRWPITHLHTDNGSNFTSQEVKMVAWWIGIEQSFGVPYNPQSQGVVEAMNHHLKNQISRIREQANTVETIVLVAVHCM
The experiment in a line: Inhibitory concentration of compound against strand transfer of HIV-2 integrase. The method, boiled down: (§1)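 Integrase (200 nM final) preincubated with inhibitor for 30 min at 30 °C in pH 7.2 MOPS/HEPES buffer with 7.5 mM MnCl2, 10% DMSO, BSA and 2-mercaptoethanol. Then 20 nM 5′-32P-labeled 21-mer U5 LTR duplex was added for 1 h. Quenched with formamide/EDTA dye and run on denaturing 20% PAGE. IC50 read from a plot of % inhibition against drug concentration.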

Experiment [7] concerns the target T2, Human immunodeficiency virus type 2 integrase. In words: Inhibitory concentration of compound against 3'-processing of HIV-2 integrase.
Experiment [8] deals with T1, Human immunodeficiency virus type 1 integrase. The experiment in a line: Inhibitory concentration of compound against 3'-processing of HIV-1 integrase in experiment 1&2. The method in brief:
(§2)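 Purified recombinant HIV-1 integrase (200 nM final) preincubated with inhibitor for 30 min at 30 °C. Buffer: 25 mM MOPS pH 7.2, 7.5 mM MnCl2, 50 mM NaCl, 10% DMSO, 10% glycerol, 0.1 mg/mL BSA. Then 20 nM 5′-32P-labelled 21-mer blunt-end U5 LTR duplex was added for 1 h. Products were resolved on a denaturing 20% polyacrylamide/urea gel. IC50 was read from a percent-inhibition versus concentration plot.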

For experiment [9] the target is unchanged. The experiment in a line: Inhibitory concentration of compound against strand transfer of HIV-1 integrase in experiment 1&2. The method in brief:
as §2

Experiment [10] concerns the target T2, Human immunodeficiency virus type 2 integrase.
Experiment [11] has the same target. In words: Inhibitory concentration of compound against strand transfer of HIV- integrase. The method, boiled down: as §1
Experiment [12] shares this target. In words: Inhibitory concentration of compound against 3' processing of HIV-2 integrase. The method, boiled down:
as §1

T1 sequence (Q7ZJM1 whole entry): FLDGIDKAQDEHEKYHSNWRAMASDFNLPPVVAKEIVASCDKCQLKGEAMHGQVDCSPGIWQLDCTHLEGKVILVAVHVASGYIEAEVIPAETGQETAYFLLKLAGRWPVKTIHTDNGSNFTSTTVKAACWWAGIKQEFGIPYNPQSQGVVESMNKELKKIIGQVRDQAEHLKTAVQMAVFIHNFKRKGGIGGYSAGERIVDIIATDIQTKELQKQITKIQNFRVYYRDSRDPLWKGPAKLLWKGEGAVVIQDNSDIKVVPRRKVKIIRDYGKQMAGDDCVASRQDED

As for `CCOC(=O)c1cnc(NCCCNc2ncc(C(=O)OCC)c(=O)[nH]2)[nH]c1=O`, the IC50 in experiment [1] turned out to be 7.9 µM; in experiment [2] it was 16.7 µM; in experiment [3] it was 11.6 µM; in experiment [4], 12.8 µM.
As to `CCN(CC)c1ccc(Cc2ccc(N(C)C)c(Cl)c2)cc1`, the concentration for half-maximal inhibition (IC50) in [1] is 38.6 µM; in experiment [2], 45.8 µM; in experiment [3], 78.6 µM; in experiment [4], 61.8 µM.
Taken in the same sequence, the figures for `Cc1cc(C(O)(c2cc(C)c(O)c(C(=O)O)c2)c2cc(C)c(O)c(C(=O)O)c2)cc(C(=O)O)c1O` were 23 µM, 21.8 µM, 32.8 µM and 35.8 µM.
With `COC(=O)c1c(C)cc(OC(=O)c2c(C)cc(O)c(C=O)c2O)c(C)c1O` [ATRANORIN], the 50% inhibitory concentration (IC50) in experiment [1] turned out to be 44 µM; in experiment [2], 36 µM; in [3], 62.4 µM; in [4], 61 µM; in [5], 128 µM.
`O=C(/C=C/c1ccc(O)c(O)c1)O[C@H]1[C@H](O)C[C@](O)(C(=O)O)C[C@H]1OC(=O)/C=C/c1ccc(O)c(O)c1`: the IC50 in experiment [6] came out at 0.5 µM; in [1] it was 0.7 µM; in experiment [2], 0.6 µM; in experiment [3], 0.7 µM; in experiment [4] it was 1.3 µM; in experiment [7] it was 0.5 µM.
As to `Cc1cc(O)c(C=O)c2c1C(=O)Oc1c(C)c(O)c(C(=O)O)c(C)c1O2`, the half-inhibitory concentration (IC50) in experiment [8] is 4.6 µM; in [5] it was 33.5 µM; in [9], 6.5 µM.
Regarding `O=[N+]([O-])c1cccc(/C=N/CCN2CCN(CC/N=C/c3cccc([N+](=O)[O-])c3O)C2c2cccc([N+](=O)[O-])c2O)c1O`, the half-inhibitory concentration (IC50) worked out at 49.5 µM in experiment [1], 36.7 µM in experiment [2], 60.8 µM in experiment [3] and 52.7 µM in [4].
With `COc1cc(C(=O)O)c2c(c1C)OC(=O)c1c(C)cc(O)c(C=O)c1O2` [PSOROMIC ACID], the 50% inhibitory concentration (IC50) came out at 12.3 µM in experiment [1], 5.3 µM in [2], 15.1 µM in experiment [3] and 17 µM in experiment [4].
Take `CCCCCc1cc2cc(O)cc(Oc3c(O)cc(O)c(C(=O)O)c3CCCCC)c2c(=O)o1`: the half-maximal inhibitory concentration (IC50) came out at 45.7 µM in [2], 52.2 µM in experiment [4] and 35 µM in experiment [5].
Take `O=C(O)c1ccccc1C(c1cc(Br)c(O)c(Br)c1)c1ccc(Br)c(O)c1Br` (stereo not given): the IC50 was found to be 27.2 µM in experiment [1], 38.8 µM in experiment [2], 25.6 µM in experiment [3] and 43.7 µM in [4].
For `CCCCCC(=O)Cc1cc(O)cc2c1C(=O)Oc1cc(O)c(C(=O)O)c(CCCCC)c1O2` [PHYSODIC ACID], the IC50 worked out at 38.5 µM in [8], 32.5 µM in experiment [5] and 30.9 µM in [9].
Take `CC(=O)C1=C(NNC(=O)c2ccccn2)[C@@]2(C)C(=CC1=O)Oc1c(C(C)=O)c(O)c(C)c(O)c12`: the IC50 in experiment [1] turned out to be 55 µM; in [2], 48.5 µM; in experiment [3], 60.8 µM; in experiment [4], 73 µM; in [5], 39 µM.
With `Cc1c2cc(O)c(=O)cc-2oc2cc(O)c(O)cc12`, the half-inhibitory concentration (IC50) came to 0.9 µM in experiment [1]; 1.1 µM in experiment [2]; 1.5 µM in [3]; 1.1 µM in [4]; 1.5 µM in [10]; 2.3 µM in experiment [7].
Take `O=C(NC(Cc1ccc(O)c(O)c1)C(=O)OCc1ccccc1)c1ccc([N+](=O)[O-])cc1` (stereo not given): the concentration for half-maximal inhibition (IC50) in experiment [1] stood at 76.6 µM; in experiment [2], 55.4 µM; in [3], 253 µM; in experiment [4], 163 µM.
Taken in the same sequence, the figures for `O=C(O)c1cc(/N=N\c2ccccc2C(=O)O)ccc1O` were 224 µM, 116 µM, 211 µM and 116 µM.
Regarding `Cc1cc(C(c2cc(C)c(O)c(C(=O)O)c2)c2cc(C)c(O)c(C(=O)O)c2)cc(C(=O)O)c1O`, the concentration for half-maximal inhibition (IC50) in experiment [1] is less than 23.4 µM; in experiment [2], 16.7 µM; in experiment [3] it was less than 23.4 µM; in experiment [4] it was 20.4 µM.
Turning to `Nc1cc(C(=O)O)c(-c2cc(O)c(N)cc2C(=O)O)cc1O`, the IC50 was determined as 234 µM in [2] and 212 µM in experiment [4].
As for `O=C1OC2C(O)COC2(O)C1(O)Cc1cc(O)c(O)c(Br)c1Br` (stereo not given), the IC50 stood at 24.3 µM in experiment [1], 50.2 µM in experiment [2], 28.7 µM in experiment [3] and 64.7 µM in experiment [4].
In the case of `CC(=O)C1=C(O)C=C2Oc3c(C(C)=O)c(O)c(C)c(O)c3[C@@]2(C)C1=O` [(+)-USNIC ACID], the IC50 in experiment [8] is 126 µM; in experiment [5], 133 µM; in experiment [9] it was 124 µM.
Take `Cc1ncc(COP(=O)(O)O)c(C2NC(C(=O)O)CS2)c1O` (stereo not given): the IC50 turned out to be 31.7 µM in [1], 93.4 µM in experiment [2], 75.1 µM in [3] and 91.7 µM in experiment [4].
As for `O=C(/C=C/c1ccc(O)c(O)c1)O[C@@H]1C[C@](O)(C(=O)O)C[C@@H](O)[C@H]1O` (single isomer, unassigned) [CHLOROGENIC ACID], the IC50 in experiment [1] was 31.3 µM; in experiment [2], 45.8 µM; in experiment [3] it was 58.2 µM; in experiment [4], 87.8 µM.
Taken in the same sequence, the figures for `O=C(c1ccc(O)cc1O)C1C(c2ccc(O)cc2)OC(c2ccc(O)cc2)C1C(=O)c1ccc(O)cc1O` (stereo not given) were 129 µM, 143 µM, 169 µM and 165 µM.
With `COc1cc(C)c2c(c1C=O)Oc1c(c(C)c(O)c3c1C(O)OC3=O)OC2=O` (stereo not given) [STICTIC ACID], the half-inhibitory concentration (IC50) in experiment [1] turned out to be 1.9 µM; in experiment [2], 2.6 µM; in [3], 2.9 µM; in experiment [4], 4.4 µM; in [5], 11.7 µM.
On to `Cc1cc(O)c(C=O)c2c1C(=O)Oc1c(CO)c(O)c3c(c1O2)C(O)OC3=O` (stereo not given) [SLAZINIC ACID], for which the IC50 in [1] was found to be 6.2 µM; in [2], 12.6 µM; in experiment [3], 16 µM; in experiment [4], 19 µM.
For `O=C1C(O)=C(c2ccccc2)C12CSC1(CS2)C(=O)C(O)=C1c1ccccc1` (stereo not given), in that order: 54.8 µM, 172 µM, 60 µM and 132 µM.
Regarding `COC(=O)c1c(C)c2c(c(C)c1O)OC(=O)c1c(C)cc(O)c(C=O)c1O2`, the 50% inhibitory concentration (IC50) in experiment [8] amounted to 5.4 µM; in [5], 26 µM; in experiment [9] it was 4.4 µM.
Regarding `O=C(NO)c1cc(O)c(O)c(O)c1`, the IC50 in experiment [1] came out at 1.6 µM; in experiment [2] it was 0.5 µM; in experiment [3], 3.2 µM; in [11] it was 1.6 µM; in experiment [4] it was 1.1 µM; in [12], 1.6 µM.
As for `O=C(O)c1ccc(C(=O)O)c2c(C(=O)O)ccc(C(=O)O)c12`, the IC50 in experiment [1] is 182 µM; in [2], 176 µM; in experiment [3] it was 174 µM; in [4], 122 µM.
On to `Cc1cc(O)c(C=O)c2c1C(=O)Oc1c(COC(=O)/C=C/C(=O)O)c(O)c(C(=O)O)c(C)c1O2` [FUMARPROTOCETRARIC ACID], for which the IC50 came out at 7.3 µM in [1], 4.9 µM in [8] and 4.6 µM in experiment [9].
`C[C@@](O)(/C=C/[C@H]1CC=CC(=O)O1)[C@@H](C[C@@H](O)C=CC=C/C=C/CO)OP(=O)(O)O` [FOSTRIECIN]: the concentration for half-maximal inhibition (IC50) in experiment [1] amounted to 52.7 µM; in experiment [2] it was 12.8 µM; in experiment [3], 118 µM; in experiment [4], 41.3 µM.
Take `Cc1cc(Cc2cc(C)c(O)c(C(=O)O)c2)cc(C(=O)O)c1O`: the IC50 amounted to 61.8 µM in experiment [8] and 68.5 µM in experiment [9].
For `CCCCCc1cc(O)cc2c1Oc1cc(O)cc(C(=O)CCCC)c1C(=O)O2`, the IC50 in [1] is 28.1 µM; in experiment [2] it was 39.2 µM; in experiment [3], 42.2 µM; in experiment [4], 59.9 µM.
Taken in the same sequence, the figures for `O=C(Nc1ccc(C(=O)O)c(O)c1)c1ccc(C(=O)Nc2ccc(O)c(C(=O)O)c2)cc1` were 20 µM, 16.3 µM, 25.2 µM and 23.6 µM.
Take `O=C(O)c1cnc2c(ccc3ncc(C(=O)O)c(O)c32)c1O`: the IC50 in experiment [1] was 6.1 µM; in experiment [2] it was 9.8 µM; in experiment [3] it was 6.1 µM; in experiment [4] it was 7.6 µM.
For `COc1cc(C)c2c(c1C)OC(=O)c1c(C)c(Cl)c(O)c(C=O)c1O2`, the IC50 came to 2.7 µM in experiment [1]; 1.6 µM in [2]; 2.7 µM in experiment [3]; 2.2 µM in experiment [4]; 12.8 µM in experiment [5].
